# Most compounds without a hit are left out; they make up all but 2.3% or so of the library.
# TRPC6 act – mouse TRPC6 channel activators, primary screen, cell-based, HEK293, membrane potential dye; HEK293-TRPC6 membrane potential dye fluorescence; hits give high values; B-score at 10 µM; 310,000 tested, 0.13% active; AID 2550, 2010;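 active = B-score of the integrated fluorescence ratio above library mean plus 3 SD, and starting fluorescence ratio within library mean plus 5 SD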;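 note: higher score means more depolarization so channel activation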
# Target sequence (Q61143 whole entry, looked up): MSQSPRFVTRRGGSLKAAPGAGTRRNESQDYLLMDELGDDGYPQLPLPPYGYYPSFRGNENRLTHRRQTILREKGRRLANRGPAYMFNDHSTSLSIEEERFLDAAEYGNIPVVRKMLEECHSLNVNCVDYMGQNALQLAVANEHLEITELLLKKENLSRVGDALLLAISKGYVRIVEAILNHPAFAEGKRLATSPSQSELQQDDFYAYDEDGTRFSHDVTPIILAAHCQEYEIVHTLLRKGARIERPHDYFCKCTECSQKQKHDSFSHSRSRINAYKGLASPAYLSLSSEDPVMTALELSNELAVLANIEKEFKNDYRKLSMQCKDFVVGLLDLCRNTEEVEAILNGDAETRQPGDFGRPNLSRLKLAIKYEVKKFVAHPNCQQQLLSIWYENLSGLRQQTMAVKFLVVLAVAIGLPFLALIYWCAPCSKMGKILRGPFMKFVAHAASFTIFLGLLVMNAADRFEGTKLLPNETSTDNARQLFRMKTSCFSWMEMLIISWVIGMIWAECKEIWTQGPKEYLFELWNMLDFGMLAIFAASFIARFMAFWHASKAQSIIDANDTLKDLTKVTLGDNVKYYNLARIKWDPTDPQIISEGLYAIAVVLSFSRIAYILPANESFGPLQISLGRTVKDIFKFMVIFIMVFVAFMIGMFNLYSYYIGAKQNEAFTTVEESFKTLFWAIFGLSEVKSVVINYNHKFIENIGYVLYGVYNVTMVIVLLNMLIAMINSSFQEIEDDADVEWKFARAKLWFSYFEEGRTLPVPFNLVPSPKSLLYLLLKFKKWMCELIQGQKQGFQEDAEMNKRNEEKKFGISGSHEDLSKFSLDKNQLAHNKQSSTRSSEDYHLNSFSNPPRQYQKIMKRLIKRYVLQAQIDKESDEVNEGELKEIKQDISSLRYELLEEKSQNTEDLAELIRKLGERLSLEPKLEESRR
# TRPC4 PAM – positive allosteric modulators of TRPC4, primary screen, cell-based, mouse TRPC4beta, HEK293 mu-opioid, Fluo-4 calcium; Short transient receptor potential channel 4 (Mus musculus), Q9QUQ5; DAMGO EC20, Fluo-4 Ca2+ flux; hits give high values; B-score at 10 µM; 310,000 tested, 0.42% active;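 active = B-score of calcium response area above 5 SD of library B-scores, with initial fluorescence ratio within 5 SD of library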;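 note: B-score of integrated fluorescence ratio over time as area under calcium response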
# TRPC6 inhibitor – mouse TRPC6 channel inhibitors, primary screen, cell-based, HEK293, membrane potential dye. B-score at 10 µM. 310,000 tested, 1.1% active. Short transient receptor potential channel 6 (Mus musculus), Q61143. ACh-evoked depolarization; hits give low values. AID 2553, 2010;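 active = B-score under library mean minus 3 SD, initial fluorescence not abnormally high, positive integrated signal ratio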;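 note: B-score derived from integrated fluorescence ratio over the kinetic read; more negative B-score means stronger inhibition of depolarization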
# TRPC4 agonist – activators of mouse TRPC4 channel, primary screen, Fluo4 calcium, HEK293 TRPC4beta/mu-opioid cells; Fluo4 calcium fluorescence; hits give high values; B-score at 10 µM; 310,000 tested, 0.49% active;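 active = B-score above 5 SD of library B-scores, and initial fluorescence ratio not above library mean plus 5 SD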;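 note: positive B-score marks a calcium rise read as TRPC4 activation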
#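 Assay system: HEK293 stable line with TRPC4beta plus mu-opioid receptor. Times: dye 45 min RT, read 110 s. Measured by: kinetic Fluo4 calcium fluorescence. Measure: B score of integrated ratio. Controls: assay buffer as low control, maximal DAMGO as high control.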
# TRPC4 block – inhibitors of mouse TRPC4 channel, primary screen, Fluo4 calcium, HEK293 TRPC4beta/mu-opioid cells | Short transient receptor potential channel 4 (Mus musculus), Q9QUQ5 | 300,000 tested, 0.39% active | B-score at 10 µM | AID 2247, 2010 | DAMGO-evoked Fluo4 calcium flux; hits give low values;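 active = B-score over 3 SD under the library average, no early fluorescence shift, positive overall ratio signal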
#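 Assay system: HEK293 cells with stable TRPC4beta plus mu-opioid receptor expression; Probe or stimulus: DAMGO in two steps, submaximal then maximal; Dosing: single-point compound dosing; Measured by: Fluo4 calcium-dye fluorescence, kinetic read; Read-out basis: B score from integrated Fluo4 fluorescence ratio.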
# TRPC4 sel inh 2 – second selectivity test of TRPC6 inhibitors: effect on mouse TRPC4; shares compounds with TRPC6 inhibitor; 920 tested, 42% active; inhibition, % at 10 µM; HEK293 TRPC4/MOR, membrane potential dye fluorescence; channel activated by saturating DAMGO dose;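 active = compounds whose fluorescence signal differed from control wells by over 3 SD, either direction, in both duplicate plates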
# TRPC4 spec – mouse TRPC4 modulation by TRPC6 hits, confirmation, selectivity assay for TRPC6 inhibitor project, cell-based, HEK293 TRPC4/mu-opioid, membrane potential dye | membrane potential fluorescence | shares compounds with TRPC6 inhibitor | AID 2777, 2010 | activity change, negative = inhibition, % at 10 µM | 920 tested, 61% active;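 active = rise or fall in signal beyond 3 SD of buffer-only wells in both replicate plates, either sign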;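 note: integrated kinetic ratio of fluorescence range over baseline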
# HEK293 MPD ctr 2-1 – nonspecific membrane potential effects, parental HEK293, confirmation, counter-screen for TRPC6 inhibitor project, cell-based, second counter screen; shares compounds with TRPC6 inhibitor; parental HEK293 membrane potential dye fluorescence; maximal acetylcholine challenge after compound addition; signal change vs control, % at 10 µM; 920 tested, 31% active; AID 2779, 2010;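 active = membrane potential signal moving either way by over 3 SD of the maximum-effect control, in both duplicate plates, meaning non-specific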
# HEK293 MPD ctr-1 – membrane potential modulation in parental HEK293, confirmation, counter-screen for TRPC6 inhibitor project, cell-based; shares compounds with TRPC6 inhibitor; parental HEK293 membrane potential dye fluorescence; membrane potential signal change, % at 10 µM; 920 tested, 60% active; AID 2780, 2010;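 active = membrane potential signal shifting up or down by more than 3 SD of buffer-only wells, on both duplicate plates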
# HEK293 MPD ctr-2 – parental HEK293 membrane potential modulation, confirmation, counter-screen for TRPC6 modulator project, cell-based; 2,400 tested, 51% active; membrane potential signal change, % at 10 µM; membrane potential dye fluorescence; shares compounds with TRPC6 inhibitor; AID 488924, 2010;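 active = membrane potential signal moves up or down beyond 5 SD from buffer-only wells, on both duplicate plates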
# HEK293 MPD ctr 2-2 – second counter-screen for TRPC6 modulators: effect in parental HEK293 cells | shares compounds with TRPC6 inhibitor | membrane potential dye fluorescence; after compound, maximal acetylcholine stimulation | inhibition, % at 10 µM | 2,400 tested, 14% active;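 active = membrane potential signal drops by more than 5 SD from the mean control signal, in both duplicate plates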;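 note: plate controls were acetylcholine ECmax control wells for no effect and buffer only wells for full effect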
# TRPC4/MOR mod – TRPC4 modulation by TRPC6 hit compounds, confirmation, selectivity assay for TRPC6 modulator project, cell-based, HEK293 TRPC4/mu-opioid, membrane potential dye, mouse. percent change from control (negative = decrease, positive = increase), % at 10 µM. membrane potential fluorescence. shares compounds with TRPC6 inhibitor. 2,400 tested, 69% active;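 active = membrane potential signal moved up or down beyond 5 SD of buffer control wells, in both duplicate plates, actives on both sides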;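 note: plate controls were assay buffer wells for no effect and DAMGO maximal-effect wells for full effect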
# TRPC4/MOR inh 2 – second check of whether TRPC6 modulators also affect mouse TRPC4 | shares compounds with TRPC6 inhibitor | HEK293 TRPC4/mu-opioid, membrane potential dye fluorescence; stimulated with maximal-effect DAMGO | inhibition, % at 10 µM | 2,400 tested, 55% active | AID 488928;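 active = drop in membrane potential signal beyond 5 SD of the control wells in both duplicate plates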;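 note: TRPC4 counter screen for TRPC6 hits run under conditions tuned for TRPC6 not TRPC4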
# TRPC6 block conf – mouse TRPC6 channel inhibitors, confirmation, HEK293 cells, membrane potential dye, duplicate | shares compounds with TRPC6 inhibitor | ACh-evoked depolarization | inhibition, % at 10 µM | 3,300 tested, 43% active | AID 488960, 2010;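 active = fluorescence ratio falls more than 5 SD below the full-stimulation control mean, in both duplicate runs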;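 note: integrated fluorescence ratio of peak minus minimum over baseline after agonist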
# TRPC6 act conf – mouse TRPC6 channel activators, confirmation, HEK293 cells, membrane potential dye, duplicate. AID 488961, 2010. 2,800 tested, 11% active. HEK293-TRPC6 membrane potential dye fluorescence, FDSS. shares compounds with TRPC6 inhibitor. activation, % at 10 µM;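 active = ratio signal rise beyond 5 SD above unstimulated control wells' mean, seen in both duplicate runs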;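 note: plate controls were buffer EC0 wells for no effect and acetylcholine ECmax response for full effect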
# Numbers without * were called inactive; i = inactive; / = not tested or not shown.
SMILES,TRPC6 act,TRPC4 PAM,TRPC6 inhibitor,TRPC4 agonist,TRPC4 block,HEK293 MPD ctr-2,HEK293 MPD ctr 2-2,TRPC4/MOR mod,TRPC4/MOR inh 2,TRPC6 block conf,TRPC6 act conf,others
CNCc1ccccc1Sc1ccc(OC)cc1,i,i,i,i,i,/,/,/,/,/,/,
COc1cccc(NC(=O)c2ccnc(N3CCC(C(=O)NCc4cc(OC)ccc4OC)CC3)c2)c1,i,i,i,i,i,/,/,/,/,/,/,
CCCCN(C)C1=Nc2cccc3cccc1c23,i,i,-7.5*,i,i,-194%*,i,-42%*,69%*,56%*,i,
CCCN(CCC)c1nc(-c2ccccn2)nc2ccccc12,i,i,-5.5*,i,i,i,78%*,i,68%*,76%*,i,
CC(C)(C)NC(=O)Cn1nnc(-c2ccccc2NC(=O)c2cnccn2)n1,13*,i,-7.1*,i,i,i,i,20%*,i,i,72%*,
O=C(c1cccs1)c1c[nH]cc1-c1ccccc1,i,i,i,i,i,/,/,/,/,/,/,
COc1ccc(OC)c(C(=O)CSc2nccc(-c3ccc(Br)cc3)n2)c1,i,i,i,i,i,/,/,/,/,/,/,
Cc1ccc(OCC(=O)NCCC2=CCCCC2)cc1,i,i,-5*,i,i,i,i,i,i,i,i,
Cc1nnc(N2C(=O)C(=O)/C(=C(\O)c3ccc4c(c3)CC(C)O4)C2c2ccccc2)s1 (configuration not stated),i,i,i,i,i,/,/,/,/,/,/,
CCOC(=O)C1CCN(Cc2cnc(Oc3ccc(C(C)(C)C)cc3)s2)CC1,12*,i,-6.5*,i,i,i,i,8.5%*,i,52%*,83%*,
